A selection: hits, their analogues and other compounds. The true share with any hit is near 3.8%.
KCNQ1 act: potentiators or activators of KCNQ1 channel, primary screen, cell-based, thallium flux, high-throughput; CHO-K1 KCNQ1, thallium flux FluxOR fluorescence; hits give high values; AID 2648, 2010; 310,000 compounds, 0.35% hits; B-score at 10 µM; Potassium voltage-gated channel subfamily KQT member 1 (Homo sapiens), P51787;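 active = fluorescence ratio B-score, a plate-corrected score, at least three library SD, with initial intensity B-score within 5 SD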
Target sequence (P51787 whole entry, looked up): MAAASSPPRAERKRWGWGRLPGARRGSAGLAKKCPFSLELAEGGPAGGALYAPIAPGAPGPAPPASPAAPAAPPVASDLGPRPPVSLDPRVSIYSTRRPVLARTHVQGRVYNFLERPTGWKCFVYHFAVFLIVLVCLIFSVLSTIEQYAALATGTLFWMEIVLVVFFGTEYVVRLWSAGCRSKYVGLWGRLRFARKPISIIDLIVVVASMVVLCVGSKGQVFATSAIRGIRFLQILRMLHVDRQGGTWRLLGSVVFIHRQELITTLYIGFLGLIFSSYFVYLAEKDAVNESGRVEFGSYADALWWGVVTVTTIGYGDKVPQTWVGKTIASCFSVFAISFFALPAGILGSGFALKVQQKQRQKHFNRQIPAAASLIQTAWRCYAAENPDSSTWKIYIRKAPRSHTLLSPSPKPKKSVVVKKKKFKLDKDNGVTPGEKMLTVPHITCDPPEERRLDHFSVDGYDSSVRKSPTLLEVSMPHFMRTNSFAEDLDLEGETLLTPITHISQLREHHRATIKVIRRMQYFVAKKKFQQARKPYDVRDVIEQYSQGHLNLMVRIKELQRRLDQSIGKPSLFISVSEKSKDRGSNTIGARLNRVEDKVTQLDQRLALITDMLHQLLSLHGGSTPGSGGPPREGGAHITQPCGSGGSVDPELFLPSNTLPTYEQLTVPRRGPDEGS
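assay system = KCNQ1-transfected CHO-K1 cells | medium = assay buffer with matched DMSO | probe or stimulus = depolarizing K+/Tl+ stimulus, K2SO4 and Tl2SO4 each 12.5 mM in 5x stock | dosing = single dose | incubation = dye 90 min, compound 20 min, room temperature | detection = kinetic FluxOR fluorescence, 10 s baseline plus 110 s post-stimulus | evaluation = ratio B score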
Kir21 inh: inhibitors of mouse Kir2.1 inward-rectifier potassium channel; Inward rectifier potassium channel 2 (Mus musculus), P35561; HEK293-Kir2.1, FluxOR thallium flux fluorescence; hits give low values; B-score at 10 µM; 310,000 compounds, 0.85% hits; AID 1672, 2009;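 active = fluorescence ratio B-score at or below minus 3 SD of library scores, with starting-brightness B-score within 2 SD, cut at about -4.2 in these data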;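 also: channel flux triggered by added potassium and thallium sulfate stimulus; B-score of peak minus minimum fluorescence over baseline after thallium stimulus; more negative B-score means stronger Kir2.1 block with less thallium influx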
KCNK9 inh: KCNK9 potassium channel inhibitors, primary screen, HEK293 cells, thallium flux. FluxOR thallium flux fluorescence; hits give low values. Potassium channel subfamily K member 9 (Homo sapiens), Q9NPC2. B-score at 10 µM. 310,000 compounds, 1.2% hits;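 active = ratio B-score over 3 SD below the library mean, with starting fluorescence within 5 SD of its mean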;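 also: negative B-score means less thallium flux so channel inhibition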
KCNQ1 inh: inhibitors of human KCNQ1 channel, primary screen, cell-based, thallium flux, high-throughput; Potassium voltage-gated channel subfamily KQT member 1 (Homo sapiens), P51787; CHO-K1 KCNQ1, FluxOR thallium flux fluorescence; hits give high values; B-score at 10 µM; 310,000 compounds, 1.3% hits;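 active = compounds whose thallium flux B-score, printed positive for inhibition, exceeds three library SD while starting fluorescence stays within three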;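 also: channel opened by potassium depolarization with thallium stimulus after 20 min compound exposure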
KCNK3 inh: human KCNK3 channel inhibitors, primary screen, CHO cells, FluxOR thallium flux, B-score; Potassium channel subfamily K member 3 (Homo sapiens), O14649; FluxOR fluorescence; hits give low values; B-score at 10 µM; 340,000 compounds, 0.84% hits; AID 602410, 2012;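 active = B-score under library mean minus 4 SD, starting fluorescence ratio at most library mean plus 5 SD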;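 also: more negative B-score means stronger inhibition of thallium flux through KCNK3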
hERG protect: hERG rescue from dofetilide block, primary screen, cell-based, CHO-hERG, FluxOR thallium flux, dofetilide IC70. dofetilide IC70 present. AID 1511, 2009. activation (rescue from dofetilide block), less the hit threshold, % at 10 µM. Voltage-gated inwardly rectifying potassium channel KCNH2 (Homo sapiens), Q12809. 310,000 compounds, 0.51% hits;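 active = activation above the mean of controls blocked by dofetilide plus 5 SD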;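 also: thallium influx through hERG after potassium depolarization seen as dye fluorescence rise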
KCNK9 block conf: KCNK9 potassium channel inhibitors, confirmation, HEK293 cells, thallium flux, duplicate; shares compounds with KCNK9 inh; AID 492992, 2010; 4,900 compounds, 43% hits; FluxOR thallium flux fluorescence; inhibition, % at 10 µM;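 active = thallium signal inhibited by more than 5 SD of the compound-free buffer control wells, on both duplicate plates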
Kir2-1 spec: mouse Kir2.1 channel inhibition, confirmation, selectivity assay for KCNK9 modulator project, cell-based, HEK293, thallium flux | shares compounds with KCNK9 inh | Kir2.1 cells, FluxOR thallium flux fluorescence | inhibition, % at 10 µM | 4,900 compounds, 4% hits | AID 492993, 2010;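 active = thallium signal drop more than 5 SD beyond the mean of the no-compound control wells, seen in both duplicate plates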;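 also: signal is fluorescence rise after thallium addition divided by baseline fluorescence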
KCNK9 uninduced: thallium flux in non-induced HEK293 cells, confirmation, counter-screen for KCNK9 inhibitor project, cell-based, second counter screen, non-induced KCNK9-HEK293; FluxOR thallium flux; 4,900 compounds, 40% hits; AID 492997, 2010; shares compounds with KCNK9 inh; inhibition, % at 10 µM;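 active = thallium signal drop beyond 5 SD of the untreated control mean, on both duplicate plates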
A number is an active result; i = inactive; nt = not tested or not shown.

SMILES | KCNQ1 act | Kir21 inh | KCNK9 inh | KCNQ1 inh | KCNK3 inh | hERG protect | KCNK9 block conf | Kir2-1 spec | KCNK9 uninduced
O=C(O)C(c1ccccc1)N1C(=O)/C(=C\c2ccc(-c3ccccc3Cl)o2)SC1=S (centres undefined) | i | i | i | i | i | i | i | i | i
O=C(C1=C[C@H](c2ccc(Br)cc2)C[C@H](OCCCCO)O1)N1CCN(Cc2ccccc2)CC1 | i | i | i | i | i | i | i | i | i
CC1(c2ccc(OCC#N)cc2)C=C(c2ccc(OCC#N)cc2)n2nc(C(F)(F)F)nc2N1 (centres undefined) | i | i | -9.2 | i | i | i | 43% | i | 44%
O=C(NNC(=O)c1ccc(F)c(S(=O)(=O)N2CCOCC2)c1)c1ccc([N+](=O)[O-])cc1 | nt | nt | nt | nt | i | nt | nt | nt | nt
CCOC(=O)C1(CCc2ccccc2)CCN(Cc2cccc3nccnc23)CC1 | i | i | i | i | i | i | i | i | 23%
Cc1cc(N/N=C/c2ccccc2Cl)nc(NCc2ccccc2)n1 | i | i | i | i | i | i | i | i | i
COC(=O)c1sccc1NC(=S)N1CCN(c2ccc(F)cc2)CC1 | i | i | -9.7 | i | i | i | i | i | 32%
O=C(COC(=O)c1c2c(nc3ccccc13)CCCC2)Nc1ccc2c(c1)OCO2 | i | i | -12 | i | i | i | 48% | i | i
Cc1ccc(Cl)cc1N(Cc1ccc(C(=O)NCc2cccnc2)cc1)S(=O)(=O)c1ccccc1 | i | i | -8.3 | i | i | i | i | i | i
CC(C)(C)NC(=O)c1ccc(COc2ccc(Cl)cc2Cl)o1 | i | i | i | i | i | i | nt | nt | nt
CCn1c(N2CCN(S(=O)(=O)c3ccc(Cl)cc3)CC2)nc2ccccc21 | i | i | i | i | i | 5.8 | i | i | i
O=C(CCc1ccccc1)N=C1SC2CS(=O)(=O)CC2N1c1cccc(F)c1 (centres undefined) | i | i | i | i | i | i | nt | nt | nt
O=C1c2ccccc2C(=O)N1CCC#Cc1ccc2cc(CCO)oc(=O)c2c1 | nt | nt | nt | nt | i | nt | nt | nt | nt
CN(C)CCNC(C(=O)Nc1cc(Cl)cc(Cl)c1)c1ccccc1 (centres undefined) | i | i | i | i | i | i | nt | nt | nt
CC1=NNC(=O)/C1=C\c1cn(-c2ccccc2)nc1-c1ccc(Cl)cc1 | i | i | i | i | i | i | i | i | i
CNS(=O)(=O)c1cc(OC)c(OC)cc1CC(=O)OC | i | i | i | i | i | i | nt | nt | nt
CN(C)C(C)(C)C#CCCCCC#CC(C)(C)N(C)C | nt | nt | nt | nt | i | nt | nt | nt | nt
COc1ccc(OC)c(-c2csc(NC(=O)C3c4ccccc4Oc4ccccc43)n2)c1 | i | i | -9.1 | i | i | i | 36% | i | 32%
O=C(Nn1c(SCc2cccc([N+](=O)[O-])c2)nc2ccccc2c1=O)c1ccccc1 | i | i | -13 | i | i | i | 67% | i | 43%
CCOc1ccc2nc(SCC(=O)NC(=O)NCc3ccco3)[nH]c2c1 | i | i | i | i | i | i | i | i | i
CC(Sc1nc2c(c(=O)[nH]1)CCCC2)C(=O)Nc1ccccc1C#N (centres undefined) | i | i | i | i | i | i | nt | nt | nt
COc1ccc(-n2nnnc2/C=C/Nc2cc(C(F)(F)F)ccc2OC)cc1 | i | i | -12.4 | i | i | i | 34.0% | i | 43.0%
CC(Nc1n[nH]c(=O)[nH]c1=O)C(=O)N/N=C/c1cccs1 (centres undefined) | i | i | i | i | i | i | nt | nt | nt
Cc1ccsc1CN(C)C(=O)CN1C(=O)NC2(CCCCC2C)C1=O (centres undefined) | nt | nt | nt | nt | i | nt | nt | nt | nt
Cc1ccc(CN(C)C(=O)c2cc(COc3cccc(C(F)(F)F)c3)on2)o1 | i | -4.56 | i | i | i | i | i | i | 32.5%
SMILES | KCNQ1 act | Kir21 inh | KCNK9 inh | KCNQ1 inh | KCNK3 inh | hERG protect | KCNK9 block conf | Kir2-1 spec | KCNK9 uninduced
Cc1[nH]n(C(N)=S)c(=O)c1N=Nc1cccc([N+](=O)[O-])c1C | i | i | i | i | i | i | i | i | i
O=C(Nc1cc(Sc2ccccn2)cc([N+](=O)[O-])c1)c1cccc(Cl)c1 | i | i | -10.2 | 7 | i | i | 41.0% | i | 39.5%
CCOc1ccc(Nc2nc(N(C)c3ccccc3)nc(N)c2[N+](=O)[O-])cc1 | i | i | i | i | i | i | nt | nt | nt
COc1ccccc1N1CCN(CCN2C(=O)CC(=C3c4ccccc4-c4ccccc43)C2=O)CC1 | i | i | i | i | nt | i | i | i | i
COc1ccc(C2NC(=O)CCC2[N+](=O)[O-])cc1OC (centres undefined) | i | i | -15 | i | i | i | i | i | i
COc1ccc(S(=O)(=O)CCC(=O)Nc2cccc(OC)c2)cc1 | i | i | i | i | nt | i | nt | nt | nt
CCN1C(=S)N[C@@H](c2cccc(F)c2)C(C(=O)OC)=C1C | i | i | i | i | i | i | nt | nt | nt
CCn1ncc(/C=N\NC(=O)c2ccc3c(c2)c(C)c(C)n3Cc2ccccc2)c1C | i | i | -17.5 | i | i | i | 59.5% | i | 29.5%
Cc1noc(NS(=O)(=O)c2ccc(NC(=O)Nc3ccc(Cl)c(Cl)c3)cc2)c1C | i | i | i | i | i | i | i | i | i
CC(C)CC1Nc2ncnc(N3CCCCC3)c2N(Cc2ccc(Br)cc2)C1=O (centres undefined) | i | i | -14 | i | i | i | 76% | i | 50%
C=C(C)Cn1c(-c2ccncc2)n[nH]c1=S | i | i | i | i | i | i | nt | nt | nt
CCCCc1ccc(-n2nnnc2SCC(=O)Nc2cc(OC)c([N+](=O)[O-])cc2C)cc1 | i | i | i | i | i | i | i | i | i
Cc1ccc(C)c(C(=O)OCC(=O)N(C)c2ccccc2)c1 | i | i | i | i | i | i | i | i | i
Cc1ccc(-c2nn(-c3ccc(F)cc3)cc2C(=O)NCCCN2CCCC2=O)cc1 | nt | nt | nt | nt | i | nt | nt | nt | nt
CCn1cc(C2=NC(CCSC)CO2)c2ccccc21 (centres undefined) | i | i | i | i | i | i | i | i | i
CC(=O)OCC1(C)CN(c2ccccc2)N(C(=O)c2ccc(F)cc2)C1=O (centres undefined) | i | i | i | i | i | i | nt | nt | nt
